The source made the active and inactive calls. The calls are words filed in the database; no cut-off is given here.
Tests used:
Format in all cases: functional, cell-based
[1] = tested on: M14; assay: Cytotoxicity against human M14 cells after 48 hrs by MTT assay
In short: (§1)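 Adherent lines from ATCC, grown in DMEM with 2 mM L-glutamine, 10% heat-inactivated FBS and 1% pen/strep, used for up to 10 passages. 3 × 10^3 cells were seeded per well and left overnight at 37 °C in 5% CO2. Serial dilutions (1-50 µM) were added for 48 h. MTT (5 mg/mL stock) was added for 3 h, then solubilised in 50% DMF/20% SDS at pH 4.5. OD was read at 620 nm, with viability given as % of 0.1% DMSO controls.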

[2] = tested on: MCF7; assay: Cytotoxicity against human MCF7 cells after 48 hrs by MTT assay; in short: as §1
[3] = tested on: T98G; assay: Cytotoxicity against human T98G cells after 48 hrs by MTT assay; in short: as §1
[4] = tested on: A549; assay: Cytotoxicity against human A549 cells after 48 hrs by MTT assay; in short: as §1
[5] = tested on: SAOS-2; assay: Cytotoxicity against human Saos2 cells after 48 hrs by MTT assay; in short: as §1
[6] = tested on: FRO; assay: (§2) Cytotoxicity against human FRO cells after 48 hrs by MTT assay; in short: as §1
[7] = tested on: U-937; assay: Cytotoxicity against human U937 cells after 48 hrs by MTT assay
In short: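 U937 cells were grown in RPMI with 2 mM L-glutamine, 10% FBS and 1% pen/strep, for no more than 10 passages. 3 × 10^3 cells per well were plated and incubated overnight at 37 °C in 5% CO2, then exposed to serial dilutions (1-50 µM) for 48 h. MTT (5 mg/mL stock) was added for 3 h, followed by lysis in 50% DMF/20% SDS at pH 4.5. OD was read at 620 nm, and viability was expressed against 0.1% DMSO controls.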

[8] = as §2; in short: as §1

Row | SMILES | Activity [1] | Activity [2] | Activity [3] | Activity [4] | Activity [5] | Activity [6] | Activity [7] | IC50 ([1]; M14, 48 h) | IC50 ([2]; MCF7, 48 h) | IC50 [3] | IC50 ([4]; A549, 48 h) | IC50 ([5]; SAOS-2, 48 h) | IC50 [8] | IC50 ([7]; U-937, 48 h)
1 | C=C1C[C@@H](O[C@@H]2O[C@H](CO)[C@@H](O)[C@H](O)[C@H]2O)[C@@H]2C(C)(C)[C@@H](O)CC[C@@]2(C)[C@@H]1COc1ccc2ccc(=O)oc2c1 | inactive | inactive | inactive | inactive | inactive | inactive | inactive |  |  |  |  |  |  | 
2 | CC1(C)[C@H](O)CC[C@]2(C)[C@@H]1C=C[C@](C)(O)[C@H]2COc1ccc2ccc(=O)oc2c1 | inactive | inactive | inactive | inactive | inactive | inactive | inactive |  |  |  |  |  |  | 
3 | C=C1C[C@@H](O[C@@H]2O[C@H](CO)[C@@H](O)[C@H](O)[C@H]2O)[C@@H]2C(C)(C)[C@H](O)CC[C@@]2(C)[C@@H]1COc1ccc2ccc(=O)oc2c1 | inactive | inactive | inactive | inactive | inactive | inactive | inactive |  |  |  |  |  |  | 
4 | C=C1C[C@@H](O[C@@H]2O[C@H](CO[C@@H]3OC[C@](O)(CO)[C@H]3O)[C@@H](O)[C@H](O)[C@H]2O)[C@@H]2C(C)(C)[C@H](O)CC[C@@]2(C)[C@@H]1COc1ccc2ccc(=O)oc2c1 | inactive | inactive | inactive | inactive | inactive | inactive | inactive |  |  |  |  |  |  | 
5 | CC1=CC[C@@H]2C(C)(C)[C@H](O)CC[C@@]2(C)[C@@H]1COc1ccc2ccc(=O)oc2c1 [FESELOL] |  |  |  |  |  |  |  | > 10 µM | > 10 µM | > 10 µM | > 10 µM | > 10 µM | > 10 µM | 8 µM
